Measured values as given in ChEMBL document CHEMBL4651341, “The discovery of a novel series of compounds with single-dose efficacy against juvenile and adult Schistosoma species” (PLoS Negl Trop Dis, 2021).
In brackets after ≈: the same amount, converted by molar mass.

Experiments:
Schistosoma mansoni [1] = assay: Concentration required to kill 50% of 21 day old worms 5 days after drug treatment.; assay type: functional, organism-based; conditions: Puerto Rican, 120 h
Outline: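 Juvenile S. mansoni (Puerto Rican strain) were perfused from CD1 mice 3 weeks post-infection and washed. They were cultured 6–8 per well in 200 µL DMEM with 2 mM glutamine, penicillin/streptomycin and 10% FCS at 37 °C, 5% CO2. Viability of individual worms was scored on day 5 after dosing (120 h).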

[2] = Percentage of parent compound remaining after incubation for 90 minutes with cyropreserved human hepatocytes at a concentration of 1uM compound and 1 million cells/uL, determined by LCMS/MS; assay type: ADME, tissue-based, Hepatocyte; conditions: cryopreserved human hepatocytes, read-out: Stability
Outline: (§1)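 Compound was incubated at 1 µM final (2 µM working solution mixed 1:1 with hepatocyte suspension) in supplemented KHB pH 7.4. Conditions: 37 °C, 5% CO2, gentle mixing, duplicates. Reaction quenched with ice-cold acetonitrile containing standard; analysed by LC-MS/MS. % remaining = AUC at t / AUC at T0.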

[3] = Percentage of parent compound remaining after incubation for 90 minutes with cyropreserved mouse hepatocytes at a concentration of 1uM compound and […], determined by LCMS; assay type: ADME, tissue-based, Hepatocyte; conditions: cryopreserved mouse hepatocytes, read-out: Stability; outline: as §1
[4] = Concentration required to kill 50% HepG2 cells as detected by MTT staining; assay type: toxicity, cell-based; conditions: homo sapiens, read-out: TC50 (the source's name)
Schistosoma mansoni [5] = assay: Concentration required to kill 50% of 42 day old worms 5 days after drug treatment.; assay type: functional, organism-based; conditions: Puerto Rican, 120 h
Outline: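 Adult S. mansoni were perfused from CD1 mice 6 weeks post-infection and washed. They were cultured 3 pairs per well in 1 mL DMEM with 2 mM glutamine, penicillin/streptomycin and 10% FCS […] at 37 °C, 5% CO2. Viability of individual worms was scored on day 5 (120 h).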

[6] = Mean plasma concentration at 4h in Swiss albino male mice at […] per compound (administered orally in a mixture of 5 compounds to 3 mice) assessed by LCMS/MS.; assay type: ADME, organism-based; conditions: mouse, po
[7] = Mean plasma concentration at 24h in Swiss albino male mice at […] per compound (administered orally in a mixture of 5 compounds to 3 mice) assessed by LCMS/MS.; assay type: ADME, organism-based; conditions: mouse, po
[8] = Mean AUC inf in Swiss albino male mice at 1 mg/kg per compound (administered iv in a mixture of 5 compounds to 3 mice) assessed by LCMS/MS.; assay type: ADME, organism-based; conditions: mouse, in vivo; for AUC(0-inf): male, Swiss albino
Outline: (§2)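 Male Swiss albino mice (~30 g), 3 per experiment, mostly dosed as mixtures of 5 compounds iv via the lateral tail vein. Vehicle: 10% DMSO/90% 50 mM Na2HPO4 with 0.5% Tween-80. Blood sampled at 5, 15, 30 min and 1, 2, 4, 8, 24 h. Plasma stored at −20 °C and quantified by LC-MS after acetonitrile precipitation.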

[9] = Percentage of parent compound remaining after incubation for 30 minutes with cyropreserved mouse hepatocytes at a concentration of 1uM compound and […], determined by LCMS; assay type: ADME, tissue-based, Hepatocyte; conditions: cryopreserved mouse hepatocytes, read-out: Stability; outline: as §1
[10] = Solubility at 25 degC of compound (diluted from DMSO) in PBS at pH 7.4 determined after 24h (1h sonication, 22h shaking, 1h sonication) by LCMS/MS; assay type: physicochemical
[11] = Mean observed clearance in Swiss albino male mice at 1 mg/kg per compound (administered iv in a mixture of 5 compounds to 3 mice) assessed by LCMS/MS.; assay type: ADME, organism-based; conditions: mouse, in vivo; outline: as §2
[12] = Concentration required to kill 50% MRC-5 cells as detected by Alamar blue staining; assay type: toxicity, cell-based, MRC5; conditions: homo sapiens, read-out: TC50 (the source's name)
[13] = Plasma protein binding determined at 10uM by LC-MS/MS.; assay type: ADME, cell-free; conditions: mouse
Outline: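 Equilibrium dialysis of plasma spiked at 10 µM (0.1% DMSO) against PBS pH 7.4, 6 h at 37 °C, duplicates. Both chambers analysed by LC-MS/MS after acetonitrile precipitation. % free = buffer/plasma area ratio; recovery also calculated.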

[14] = Partition coefficient of compound between n-octanol and PBS (pH7.4); assay type: physicochemical; conditions: octanol/water, pH 7.4
Outline: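 Shake-flask method using octanol and PBS pH 7.4, each pre-saturated with the other. Compound was shaken 2 h at 850 rpm, 25 °C, then the phases were separated by centrifugation and both layers diluted and analysed by LC-MS/MS. LogD = log(octanol AUC × relative dilution / buffer AUC).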

[15] = Mean volume of distribution at steady state in Swiss albino male mice at 1 mg/kg per compound (administered iv in a mixture of 5 compounds to 3 mice) assessed by LCMS/MS.; assay type: ADME, organism-based; conditions: mouse, in vivo, read-out: Volume
Outline: (§3)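 Male Swiss albino mice (~30 g), 3 per experiment, mostly dosed as mixtures of 5 compounds iv via the lateral tail vein. Vehicle: 10% DMSO/90% 50 mM Na2HPO4 with 0.5% Tween-80. Plasma stored at −20 °C and quantified by LC-MS after acetonitrile precipitation.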

[16] = Mean oral bioavailability in Swiss albino male mice at […] per compound (administered in a mixture of 5 compounds to 3 mice) assessed by LCMS/MS.; further: dose 2.5 mg/kg; assay type: ADME, organism-based; conditions: male, Swiss albino, mouse, in vivo, read-out: Bioavailability
[17] = Mean half-life in Swiss albino male mice at 1 mg/kg per compound (administered iv in a mixture of 5 compounds to 3 mice) assessed by LCMS/MS.; assay type: ADME, organism-based; conditions: mouse, in vivo; outline: as §3
[18] = Mean time to peak plasma concentration in Swiss albino male mice at […] per compound (administered orally in a mixture of 5 compounds to 3 mice) assessed by LCMS/MS.; assay type: ADME, organism-based; conditions: mouse, po
[19] = Concentration of drug in plasma at 4h following oral drug adminstration at given dose. Determined by LCMS/MS; assay type: ADME, organism-based; conditions: CD1, mouse
Outline: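 Plasma sampled from the mice of the efficacy experiments, each animal sampled once: one animal per group at 1, 4 and 8 h, two per group at 24 h. Plasma prepared by acetonitrile protein precipitation and analysed by LC-MS against a 10-point calibration line spiked in blank matrix, with QCs at three or more levels.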

[20] = male, Swiss albino, read-out: Clearance (converted)

Row | SMILES | EC50 (Schistosoma mansoni [1]) [µM] | remaining at 1.5 h, 1 µM [2] [%] | remaining at 1.5 h, 1 µM [3] [%] | CC50 [4] [µM] | EC50 (Schistosoma mansoni [5]) [µM] | concentration at 4 h [6] [ng/mL] | AUC(0-inf) [8] [ng·h/mL] | solubility kinetic at 24 h [10] [µM] | clearance [11, 20] [mL/min/kg] | Lipophilicity [14] | bioavailability [16] [%] | half-life [17] [h] | Tmax [18] [h] | concentration at 4 h [19] [ng/mL] | further results
1 | CCc1nc2cnc(-c3ccc(F)c(C(C)C)c3)cn2c1-c1ccc2[nH]ncc2c1F | 0.0054 | 37.8 | 59.3 | 11.3 | 0.0039 |  |  |  |  |  |  |  |  |  | 
2 | Oc1cc(F)c(-c2cnc3cnc(-c4cccc(C(F)(F)F)c4)cn23)c(F)c1 | 2.65 |  |  | 23.1 | 2.38 | 171 | 870 | 2.88 (≈ 1.13 µg/mL) | 9.63 | 3.12 = | 41.7 | 2.95 | 0.25 |  | concentration at 24 h [7]: 0.1 ng/mL; remaining at 0.5 h, 1 µM [9]: 74.1%; CC50 [12]: 8.13 µM; Binding [13]: 99.595%; Vd [15]: 0.918 L/kg
3 | CC(C)c1cc(-c2cn3c(-c4ccc5[nH]ncc5c4F)c(C4CCC4)nc3cn2)ccc1F | 0.0043 | 25.3 | 52.1 | 10.9 | 0.0073 |  |  | 1.35 (≈ 0.599 µg/mL) |  |  |  |  |  |  | 
4 | Fc1ccc(-c2cn3c(-c4ccc5[nH]ncc5c4F)c(C4CCC4)nc3cn2)cc1C(F)(F)F | 0.036 | 73.6 | 73.4 |  | 0.0368 |  |  |  |  |  |  |  |  |  | 
5 | Cc1nc2cnc(-c3ccc(F)c(C(F)(F)F)c3)cn2c1-c1ccc(O)cc1F | < 0.641 |  |  | > 11.1 | < 0.78 | 7.79 | 172 | 1.54 (≈ 0.624 µg/mL) | 48.5 | 3.39 = | 13.5 | 2.28 | 0.25 |  | concentration at 24 h [7]: 0.1 ng/mL; remaining at 0.5 h, 1 µM [9]: 64.1%; CC50 [12]: 15.8 µM; Binding [13]: 99.805%; Vd [15]: 2.98 L/kg
6 | CC(C)c1nc2cnc(-c3ccc(F)c(C(F)(F)F)c3)cn2c1-c1ccc2[nH]ncc2c1F |  |  |  | 12 |  | 318 |  |  |  | 4.19 = |  |  | 1 | 1150 | 
7 | CC(C)c1nc2cnc(-c3cccc(C(F)(F)F)c3)cn2c1-c1ccc(O)cc1F | 0.0792 |  |  | 9 | < 0.122 |  |  | 6.8 (≈ 2.82 µg/mL) |  | 4.82 = |  |  |  |  | remaining at 0.5 h, 1 µM [9]: 54.4%; CC50 [12]: 14.5 µM; Binding [13]: 99.945%
8 | CC(C)c1cc(-c2cn3c(-c4ccc5[nH]ncc5c4F)c(C(F)(F)F)nc3cn2)ccc1F | < 0.00267 |  |  | > 17 |  | 52.3 |  |  |  |  |  |  | 0.417 | 1250 | 
9 | Fc1c(-c2c(C(F)(F)F)nc3cnc(-c4cccc(C(F)(F)C(F)(F)F)c4)cn23)ccc2[nH]ncc12 |  |  |  | 10.9 |  | 655 |  |  | 1.43 | 4.5 = |  |  |  | 1100 | 
10 | COc1ccc(-c2c(C(F)(F)F)nc3cnc(-c4cccc(C(F)(F)C(F)(F)F)c4)cn23)cc1O | < 0.0106 |  |  | > 11.1 | 0.021 | 8.54 |  | 1.05 (≈ 0.529 µg/mL) |  | 4.65 = | 9.77 | 2.11 | 0.25 |  | concentration at 24 h [7]: 0.1 ng/mL; AUC [8]: 153 ng·h/mL; remaining at 0.5 h, 1 µM [9]: 75.3%; clearance [11]: 54.3 mL/min/kg; Binding [13]: 99.98%; Vd [15]: 4.94 L/kg
11 | Oc1cc(F)c(-c2c(C3CC3)nc3cnc(-c4ccc(F)c(S(F)(F)(F)(F)F)c4)cn23)c(F)c1 | 0.0104 | 40.2 | 84.9 | 10.1 | 0.00578 |  |  | 41.1 (≈ 20.9 µg/mL) |  |  |  |  |  |  | 
12 | Fc1c(-c2c(C(F)(F)F)nc3cnc(-c4cccc(OC(F)(F)F)c4)cn23)ccc2[nH]ncc12 | 0.0234 | 54 | 88.7 | 9.71 | 0.0206 | 182 | 433 |  | 19.3 |  | 114 | 5.8 | 0.667 |  | concentration at 24 h [7]: 8.87 ng/mL; Vd [15]: 5.68 L/kg
13 | CC(C)c1nc2cnc(-c3ccc(F)c(C(F)(F)F)c3)cn2c1-c1c(F)cc(O)cc1F |  |  |  | 7.13 | < 0.0462 |  | 466 |  | 18 |  |  |  | 0.25 | 4140 | 
14 | CC(C)c1cc(-c2cn3c(-c4ccc5[nH]ncc5c4F)c(C4CC4)nc3cn2)ccc1F |  |  |  | 15.8 |  | 295 | 530 |  |  | 6.53 = | 149 | 6.18 | 1.33 | 104 | 
15 | Fc1ccc(-c2cn3c(-c4ccc5[nH]ncc5c4F)c(C4CC4)nc3cn2)cc1S(F)(F)(F)(F)F | 0.0295 | 101 | 88.6 | 14.8 | 0.0173 |  |  | 0.823 (≈ 0.423 µg/mL) |  |  |  |  |  |  | 
